Each block holds one compound with its values, some of them ahead of it. The source made the active and inactive calls. The rule behind the calls is not given here.
Legend:
[1] = Inhibition of Tpl2 kinase assessed as MEK phosphorylation by ELISA; parameters: species or system Homo sapiens
In short: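 Tpl2 (0.4 nM) incubated with 35 nM GST-MEK1 substrate and 50 µM ATP in pH 7.2 Mops buffer with MgCl2, DTT, β-glycerophosphate, EGTA and orthovanadate, 1 h at 30 °C, 1% DMSO final; stopped with EDTA. GST-MEK1 captured on anti-GST plates, phospho-Ser217/221 detected by anti-phospho-MEK1 and Eu-labelled secondary (DELFIA); IC50 by curve fitting.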

[2] = molecular target: Epidermal growth factor receptor (Homo sapiens, UniProt P00533); experiment: Inhibition of EGFR kinase autophosphorylation in A431 cells
Blood = experiment: Inhibition of LPS-induced TNFalpha production in human blood; format: functional, tissue-based
In short: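 Heparinized blood from healthy male volunteers diluted 1–5 in RPMI/3% FCS at 37 °C; compounds (in DMSO, 1.0% final) added 30 min before LPS at 10 ng/mL, ~3 h incubation. Plasma TNF-α measured by ELISA or electrochemiluminescence.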

[3] = Clearance in Sprague-Dawley rat; format: ADME, organism-based; settings: in vivo
Monocyte = experiment: Inhibition of LPS-induced TNFalpha production in human monocytes; format: functional, cell-based
In short: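 Monocytes enriched from buffy coat by antibody-cocktail negative selection and two Histopaque-1077 separations, plated at 800,000 cells/well in RPMI/0.5% FBS at 37 °C/5% CO2. Compounds in DMSO added 30 min before LPS at 10 ng/mL, ~3 h incubation; supernatant TNF-α by ELISA or electrochemiluminescence.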

Protein kinase C (PKC) = experiment: Inhibition of PKC; parameters: species or system Homo sapiens
[4] = Bioavailability in Sprague-Dawley rat; format: ADME, organism-based; settings: in vivo
MAP kinase p38 [5] = molecular target: T1, MAP kinase p38 (Homo sapiens, UniProt O15264+Q15759+Q16539+P53778); experiment: Inhibition of P-p38 kinase in human monocytes; format: cell-based
[6] = Inhibition of PKA; parameters: species or system Homo sapiens
Homo sapiens = organism: Homo sapiens; experiment: Inhibition of CAMK2 at 40 uM
[7] = molecular target: T2, Proto-oncogene tyrosine-protein kinase Src (Homo sapiens, UniProt P12931); experiment: Inhibition of Src kinase at 40 uM
[8] = Inhibition of MEK; parameters: species or system Homo sapiens
MAP kinase p38 [9] = molecular target: T1, MAP kinase p38; experiment: Inhibition of p38 kinase; format: protein assay
[10] = Inhibition of S6 kinase; parameters: species or system Homo sapiens
[11] = molecular target: MAP kinase-activated protein kinase 2 (Homo sapiens) (UniProt P49137); experiment: Inhibition of MK2 at 40 uM
Mus musculus [12] = experiment: Inhibition of LPS-induced TNFalpha production in C57B1/6 mouse at 25 mg/kg, ip; format: functional; settings: C57B1/6, ip, route intraperitoneal
In short: (§1)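 Female C57Bl/6 mice, 8–10 weeks old; compound (10 or 25 mg/kg) or vehicle given ip, then 1 h later LPS plus D-galactosamine in PBS ip (2 and […] final). Mice euthanized with CO2 1.5 h after challenge and bled by cardiac puncture; serum TNF-α compared with vehicle.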

[13] = molecular target: T2, Proto-oncogene tyrosine-protein kinase Src; experiment: Inhibition of Src kinase
Mus musculus [14] = experiment: Inhibition of LPS-induced TNFalpha production in C57B1/6 mouse at 10 mg/kg, ip; format: functional; settings: C57B1/6, ip, route intraperitoneal; in short: as §1
MAP kinase p38 [15] = molecular target: T1, MAP kinase p38; experiment: Inhibition of P-p38 kinase in human monocytes at 40 uM; format: cell-based

Chain of Epidermal growth factor receptor (P00533 whole entry): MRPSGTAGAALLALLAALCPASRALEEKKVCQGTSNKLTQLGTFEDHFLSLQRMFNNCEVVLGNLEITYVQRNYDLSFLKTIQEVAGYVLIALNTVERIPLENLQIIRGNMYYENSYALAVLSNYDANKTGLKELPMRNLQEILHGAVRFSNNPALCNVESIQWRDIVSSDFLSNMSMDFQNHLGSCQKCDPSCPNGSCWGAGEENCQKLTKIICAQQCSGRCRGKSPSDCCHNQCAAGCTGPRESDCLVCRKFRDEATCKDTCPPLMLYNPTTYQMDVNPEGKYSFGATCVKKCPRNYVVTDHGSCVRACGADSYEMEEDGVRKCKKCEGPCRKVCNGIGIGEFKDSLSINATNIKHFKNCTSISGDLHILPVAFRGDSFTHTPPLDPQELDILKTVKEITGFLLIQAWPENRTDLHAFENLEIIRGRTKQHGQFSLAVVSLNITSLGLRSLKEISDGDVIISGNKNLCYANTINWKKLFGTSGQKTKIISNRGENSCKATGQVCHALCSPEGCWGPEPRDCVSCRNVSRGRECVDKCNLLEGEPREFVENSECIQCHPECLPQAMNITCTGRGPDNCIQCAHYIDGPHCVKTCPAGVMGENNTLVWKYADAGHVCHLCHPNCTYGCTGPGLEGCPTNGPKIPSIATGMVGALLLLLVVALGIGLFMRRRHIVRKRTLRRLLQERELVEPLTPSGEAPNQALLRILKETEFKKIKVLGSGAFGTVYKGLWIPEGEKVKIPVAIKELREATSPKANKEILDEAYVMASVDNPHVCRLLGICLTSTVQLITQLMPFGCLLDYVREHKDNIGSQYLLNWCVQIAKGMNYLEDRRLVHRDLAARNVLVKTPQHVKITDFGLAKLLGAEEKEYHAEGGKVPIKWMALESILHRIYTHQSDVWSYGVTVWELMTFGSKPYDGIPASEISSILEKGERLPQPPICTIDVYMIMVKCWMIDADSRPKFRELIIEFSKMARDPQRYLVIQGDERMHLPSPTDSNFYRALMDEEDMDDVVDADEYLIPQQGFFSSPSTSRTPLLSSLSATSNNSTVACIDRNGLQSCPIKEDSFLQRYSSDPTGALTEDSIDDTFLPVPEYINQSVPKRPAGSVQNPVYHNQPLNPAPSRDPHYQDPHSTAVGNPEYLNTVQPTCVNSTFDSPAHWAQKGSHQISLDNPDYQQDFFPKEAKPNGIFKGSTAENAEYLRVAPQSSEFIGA
Chain of MAP kinase-activated protein kinase 2 (Homo sapiens) (P49137 whole entry, looked up): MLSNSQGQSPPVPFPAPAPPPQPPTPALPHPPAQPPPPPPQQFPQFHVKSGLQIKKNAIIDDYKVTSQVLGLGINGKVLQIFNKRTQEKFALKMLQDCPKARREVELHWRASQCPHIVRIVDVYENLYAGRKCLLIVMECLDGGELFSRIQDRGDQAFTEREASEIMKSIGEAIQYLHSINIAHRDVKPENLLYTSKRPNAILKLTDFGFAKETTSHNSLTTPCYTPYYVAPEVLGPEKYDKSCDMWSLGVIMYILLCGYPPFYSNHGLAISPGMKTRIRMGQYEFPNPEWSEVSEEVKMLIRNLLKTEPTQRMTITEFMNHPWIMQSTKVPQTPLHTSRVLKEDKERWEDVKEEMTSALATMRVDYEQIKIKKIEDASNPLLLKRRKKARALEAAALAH
T2 sequence (P12931 2-536 limits assumed): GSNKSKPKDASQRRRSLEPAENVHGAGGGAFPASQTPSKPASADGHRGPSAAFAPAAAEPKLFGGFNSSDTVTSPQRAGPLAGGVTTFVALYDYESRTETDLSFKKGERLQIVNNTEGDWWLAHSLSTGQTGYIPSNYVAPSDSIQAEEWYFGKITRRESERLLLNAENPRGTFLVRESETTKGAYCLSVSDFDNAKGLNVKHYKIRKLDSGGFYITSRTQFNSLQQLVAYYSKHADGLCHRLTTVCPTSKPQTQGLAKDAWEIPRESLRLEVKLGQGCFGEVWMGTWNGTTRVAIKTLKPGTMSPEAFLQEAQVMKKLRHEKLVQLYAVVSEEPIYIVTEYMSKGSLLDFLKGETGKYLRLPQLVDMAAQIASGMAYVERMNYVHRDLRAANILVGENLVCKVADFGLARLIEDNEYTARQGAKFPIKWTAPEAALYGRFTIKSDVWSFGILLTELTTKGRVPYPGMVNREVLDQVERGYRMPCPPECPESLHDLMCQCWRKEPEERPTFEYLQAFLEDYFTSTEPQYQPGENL

- IC50 [1]: 2900 nM
Structure (SMILES): CC(C)(C)Nc1c(C#N)cnc2ccc(NCc3cccc(S(C)(=O)=O)c3)cc12

- IC50 [1]: 3600 nM
Structure (SMILES): N#Cc1cnc2cnc(NCCN3CCOCC3)cc2c1Nc1ccc(F)c(F)c1

- IC50 [1]: 50 nM
Structure (SMILES): C[C@@H](Nc1cc2c(Nc3ccc(F)c(Cl)c3)c(C#N)cnc2cn1)c1ccccc1

- IC50 [2]: > 40000 nM
- IC50 (Blood): 4200 nM
- clearance [3]: 50 mL/min/kg
- IC50 [1]: 630 nM
- IC50 (Monocyte): 600 nM
Structure (SMILES): CC(C)(C)Nc1c(C#N)cnc2cnc(NCc3cccnc3)cc12

- IC50 [1]: 2600 nM
Structure (SMILES): N#Cc1cnc2ccc(NCc3cccnc3)cc2c1NC1CCCCCC1

- IC50 [1]: 1300 nM
Structure (SMILES): CC(C)(C)Nc1c(C#N)cnc2ccc(NCc3cccc[n+]3[O-])cc12

- IC50 [1]: 380 nM
Structure (SMILES): N#Cc1cnc2cnc(NCCN3CCOCC3)cc2c1Nc1ccc(Oc2ccccc2)cc1

- IC50 [1]: 3000 nM
Structure (SMILES): Cn1ccnc1CNc1ccc2ncc(C#N)c(NC(C)(C)C)c2c1

- IC50 [1]: 1700 nM
Structure (SMILES): N#Cc1ccccc1CNc1ccc2ncc(C#N)c(NC3CCCC3)c2c1

- IC50 [1]: 7100 nM
Structure (SMILES): N#Cc1cnc2cnc(NCCN3CCOCC3)cc2c1Nc1cccc(I)c1

- IC50 [1]: 7600 nM
Structure (SMILES): N#Cc1cnc2cnc(NCCN3CCOCC3)cc2c1Nc1ccc(Nc2ccccc2)cc1

- IC50 [1]: 1700 nM
Structure (SMILES): CC(C)(C)Nc1c(C#N)cnc2ccc(NCc3cccc(C#N)c3)cc12

- IC50 [1]: 19700 nM
Structure (SMILES): N#Cc1cnc2ccc(NCCN3CCOCC3)cc2c1NC1CCCC1

- IC50 (Blood): > 20000 nM
- IC50 [1]: 50 nM
- IC50 (Monocyte): 1100 nM
Structure (SMILES): N#Cc1cnc2cnc(NCc3cccnc3)cc2c1Nc1ccc(F)c(Cl)c1

- IC50 [1]: 10700 nM
Structure (SMILES): N#Cc1cnc2cnc(NCCN3CCOCC3)cc2c1Nc1ccc(F)cc1

- IC50 [1]: > 10000 nM
Structure (SMILES): N#Cc1cnc2cnc(NCCN3CCOCC3)cc2c1Nc1cccc(C(N)=O)c1

- IC50 [1]: 270 nM
- IC50 (Monocyte): 2000 nM
Structure (SMILES): C#CC(C)(C)Nc1c(C#N)cnc2cnc(NCc3cccnc3)cc12
- Activity (Blood): inactive

- IC50 [1]: 18 nM
Structure (SMILES): N#Cc1cnc2ccc(NCc3cccnc3)cc2c1Nc1ccc(F)c(Cl)c1

- IC50 [1]: 7300 nM
Structure (SMILES): CC(C)(C)Nc1c(C#N)cnc2ccc(NCc3ccc(S(N)(=O)=O)cc3)cc12

- IC50 [1]: > 40000 nM
Structure (SMILES): N#Cc1cnc2cnc(NCc3cccnc3)cc2c1NC1CCNCC1

- IC50 [1]: 920 nM
Structure (SMILES): C[C@H](Nc1cc2c(NC3CCCCCC3)c(C#N)cnc2cn1)c1ccccc1

- IC50 [1]: 2900 nM
Structure (SMILES): CS(=O)(=O)c1cccc(CNc2ccc3ncc(C#N)c(NC4CCCC4)c3c2)c1

- IC50 [1]: 2200 nM
Structure (SMILES): N#Cc1cccc(CNc2ccc3ncc(C#N)c(NC4CCCC4)c3c2)c1

- IC50 [1]: 11500 nM
Structure (SMILES): N#Cc1cnc2cnc(NCCN3CCOCC3)cc2c1Nc1cccc(Oc2ccccc2)c1

- IC50 [2]: > 40000 nM
- IC50 [1]: 2800 nM
Structure (SMILES): N#Cc1cnc2cnc(NCc3cccnc3)cc2c1NC1CC1

- IC50 (Protein kinase C (PKC)): > 10000 nM
- bioavailability [4]: 1%
- IC50 (MAP kinase p38 [5]): 2110 nM
- IC50 [6]: 5840 nM
- Activity (Homo sapiens): inactive
- Activity [7]: inactive
- IC50 [8]: 2400 nM
- IC50 (MAP kinase p38 [9]): 30000 nM
- IC50 [10]: > 10000 nM
- clearance [3]: 97 mL/min/kg
- Activity [11]: inactive
- IC50 (Monocyte): 600 nM
Structure (SMILES): N#Cc1cnc2ccc(NCc3c[nH]cn3)cc2c1Nc1ccc(F)c(Cl)c1
- inhibition in vivo at 25 mg/kg (Mus musculus [12]): 71%

- IC50 [1]: 8000 nM
Structure (SMILES): N#Cc1cnc2cnc(Nc3ccc(F)c(Cl)c3)cc2c1NC1CCCC1

- IC50 [1]: 1300 nM
Structure (SMILES): N#Cc1cnc2ccc(NCc3cccc[n+]3[O-])cc2c1NC1CCCC1

- IC50 [1]: 3000 nM
Structure (SMILES): Cn1ccnc1CNc1ccc2ncc(C#N)c(NC3CCCC3)c2c1

- IC50 [2]: > 20000 nM
- IC50 (Protein kinase C (PKC)): > 40000 nM
- bioavailability [4]: 14%
- IC50 [13]: 38000 nM
- IC50 [6]: > 40000 nM
- IC50 (Blood): 4500 nM
- Activity (Homo sapiens): inactive
- IC50 [8]: > 40000 nM
- IC50 [10]: > 40000 nM
- clearance [3]: 30 mL/min/kg
- Activity [11]: inactive
- IC50 [1]: 160 nM
- Activity (MAP kinase p38 [15]): inactive
- IC50 (Monocyte): 500 nM
Structure (SMILES): N#Cc1cnc2cnc(NCc3cccnc3)cc2c1NC1CCCCCC1
- inhibition in vivo at 10 mg/kg (Mus musculus [14]): 86%

- IC50 [2]: > 40000 nM
- IC50 (Blood): 4700 nM
- IC50 [1]: 470 nM
- IC50 (Monocyte): 500 nM
Structure (SMILES): N#Cc1cnc2cnc(NCc3cccnc3)cc2c1NC1CCCCC1

- IC50 [1]: 21000 nM
Structure (SMILES): N#Cc1cnc2ccc(NCc3ccccc3)cc2c1NC1CCCC1

- IC50 [1]: 2400 nM
Structure (SMILES): N#Cc1cnc2ccc(NCc3cccnc3)cc2c1NC1CCCC1

- IC50 [1]: 1000 nM
Structure (SMILES): N#Cc1cnc2ccc(NCCN3CCOCC3)cc2c1Nc1ccc(F)c(Cl)c1

- IC50 [1]: > 10000 nM
Structure (SMILES): CS(=O)(=O)Nc1cccc(Nc2c(C#N)cnc3cnc(NCCN4CCOCC4)cc23)c1

- IC50 [1]: > 40000 nM
Structure (SMILES): C[C@H](Nc1cc2c(N(C)C3CCCCCC3)c(C#N)cnc2cn1)c1ccccc1

- IC50 [1]: 7300 nM
Structure (SMILES): N#Cc1cnc2ccc(NCc3ccc(S(N)(=O)=O)cc3)cc2c1NC1CCCC1

- IC50 [2]: > 40000 nM
- IC50 (Blood): 7700 nM
- clearance [3]: 28 mL/min/kg
- IC50 [1]: 320 nM
- IC50 (Monocyte): 600 nM
Structure (SMILES): N#Cc1cnc2cnc(NCc3cccnc3)cc2c1NC1CCCC1

- IC50 [1]: > 10000 nM
Structure (SMILES): N#Cc1cnc2cnc(NCCN3CCOCC3)cc2c1Nc1cccc(C(=O)O)c1

- IC50 [2]: < 5000 nM
- IC50 (Blood): 20000 nM
- IC50 [1]: 400 nM
- IC50 (Monocyte): 1100 nM
Structure (SMILES): N#Cc1cnc2cnc(NCc3cccnc3)cc2c1Nc1ccccc1

- IC50 [1]: 1600 nM
Structure (SMILES): N#Cc1cnc2ccc(NCc3ccn[nH]3)cc2c1NC1CCCC1

- IC50 [1]: 250 nM
Structure (SMILES): N#Cc1cnc2ccc(NCCN3CCOCC3)cc2c1Nc1ccc(Oc2ccccc2)cc1

- IC50 [2]: > 40000 nM
- IC50 (Blood): 4500 nM
- IC50 [1]: 360 nM
- IC50 (Monocyte): 800 nM
Structure (SMILES): CCC(C)(C)Nc1c(C#N)cnc2cnc(NCc3cccnc3)cc12

- IC50 [1]: 1600 nM
Structure (SMILES): CC(C)(C)Nc1c(C#N)cnc2ccc(NCc3ccn[nH]3)cc12

- IC50 [1]: > 40000 nM
Structure (SMILES): CC(C)(C)Nc1cc2c(Nc3ccc(F)c(Cl)c3)c(C#N)cnc2cn1

- IC50 [1]: 5200 nM
Structure (SMILES): N#Cc1cnc2cnc(NC3CCCCCC3)cc2c1Nc1ccc(F)c(Cl)c1

- IC50 [1]: 7600 nM
Structure (SMILES): N#Cc1cnc2cnc(NC3CCCC3)cc2c1Nc1ccc(F)c(Cl)c1

- IC50 [1]: 7000 nM
Structure (SMILES): N#Cc1cnc2cnc(NCCN3CCOCC3)cc2c1Nc1ccc([N+](=O)[O-])cc1
